From ChEMBL document CHEMBL3286362, “Farnesyltransferase inhibitors: CAAX mimetics based on different biaryl scaffolds” (Bioorg Med Chem Lett, 2014) come the findings set out here.

The source made the active and inactive calls. The rule behind the calls is not given here.

System in one assay: not listed separately
Put plainly: (§1) Growth inhibition of RASMC after 72 hrs by Coulter counting analysis. It is filed as functional, Rattus norvegicus. Summed up: (§2)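 Proliferation of cultured rat aortic smooth muscle cells, with test agents given as isopropyl esters to aid membrane permeability; IC50 values derived.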
As usually defined, the IC50 is the concentration needed to halve the response being measured. As for `CSCC[C@H](NC(=O)c1ccc(OCC2COc3ccccc3O2)cc1-c1ccoc1)C(=O)OC(C)C` (stereo not given in full), the IC50 amounted to 61 µM.

In turn, `CSCC[C@H](NC(=O)c1ccc(NC(=O)Cc2csc(N)n2)cc1-c1cccc2ccccc12)C(=O)OC(C)C` came in with an IC50 of 81 µM.

In the case of `CSCC[C@H](NC(=O)c1ccc(OCC2COc3ccccc3O2)cc1-c1cccs1)C(=O)OC(C)C` (stereo not given in full), half-maximal inhibition (IC50) required 81 µM.

The molecule `CSCC[C@H](NC(=O)c1ccc(OCC2COc3ccccc3O2)cc1-c1cccc2ccccc12)C(=O)OC(C)C` (stereo not given in full) came in with an IC50 of 155 µM.

Regarding `CSCC[C@H](NC(=O)c1ccc(NC(=O)Cc2csc(N)n2)cc1-c1cncc2ccccc12)C(=O)OC(C)C`, the IC50 was determined as 252 µM.

`CSCC[C@H](NC(=O)c1ccc(NC(=O)Cc2csc(N)n2)cc1-c1ccco1)C(=O)OC(C)C` gave an IC50 of 110 µM.

As for `CSCC[C@H](NC(=O)c1ccc(NC(=O)Cc2csc(N)n2)cc1-c1cccs1)C(=O)OC(C)C`, inhibition was half-maximal at 200 µM (IC50).

`CSCC[C@H](NC(=O)c1ccc(OCC2COc3ccccc3O2)cc1-c1ccco1)C(=O)OC(C)C` (stereo not given in full) displayed an IC50 of 99 µM.

`CSCC[C@H](NC(=O)c1ccc(NC(=O)Cc2csc(N)n2)cc1-c1ccsc1)C(=O)OC(C)C` came in with an IC50 of 123 µM.

For `CSCC[C@H](NC(=O)c1ccc(NC(=O)Cc2csc(N)n2)cc1-c1ccoc1)C(=O)OC(C)C`, it took 259 µM to reach half-maximal inhibition (IC50).

A further assay is filed under the species Rattus norvegicus. The assay is described as §1. It is filed as functional. Summed up:
as §2
Regarding `CSCC[C@H](NC(=O)c1ccc(OCC2COc3ccccc3O2)cc1-c1ccsc1)C(=O)OC(C)C` (stereo not given in full), the “growth inhibition (GI)” value is “inactive”.

As for `CSCC[C@H](NC(=O)c1ccc(OCC2COc3ccccc3O2)cc1-c1cncc2ccccc12)C(=O)OC(C)C` (stereo not given in full), the “growth inhibition (GI)” value is “inactive”.

Regarding `CSCC[C@H](NC(=O)c1ccc(NC(=O)Cc2csc(N)n2)cc1-c1ccoc1)C(=O)OC(C)C`, the “growth inhibition (GI)” value was “Dose-dependent effect”.

System in another assay: not listed separately
Put plainly: (§3) Inhibition of FTase-mediated RAS prenylation in RASMC after 72 hrs by Western blotting analysis. The arrangement: species or system Rattus norvegicus. Summed up: (§4)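 Rat aortic SMCs incubated 72 h with 25 to 400 µM of test ester or without it, alongside simvastatin 2 µM as positive control. Total cell lysates were prepared and Ras prenylation was assessed by Western blot with anti-Ras antibody (clone RAS10).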
For orientation: In western blotting, separated proteins are transferred to a membrane and probed.
Molecule `CSCC[C@H](NC(=O)c1ccc(NC(=O)Cc2csc(N)n2)cc1-c1ccoc1)C(=O)OC(C)C` registered an IC50 of 100 µM.

The species entered for a further assay is Rattus norvegicus. Described as §3. Summed up:
as §4
For orientation: inhibition means the change of the read-out against control, counted positive when it falls. Regarding `CSCC[C@H](NC(=O)c1ccc(NC(=O)Cc2csc(N)n2)cc1-c1ccoc1)C(=O)OC(C)C`, the inhibition entry was “Dose-dependent effect”.

The target of a further assay is T1, Protein farnesyltransferase (Homo sapiens, UniProt P49354+P49356). The assay is described as follows: Inhibition of recombinant FTase (unknown origin) by spectrofluorimetric analysis. The class given is protein-complex assay.
As to `CSCC[C@H](NC(=O)c1ccc(NC(=O)Cc2csc(N)n2)cc1-c1ccoc1)C(=O)O`, the IC50 came out at 2.8 µM.

Consider `CSCC[C@H](NC(=O)c1ccc(OCC2COc3ccccc3O2)cc1-c1ccsc1)C(=O)O` (stereo not given in full), for which the concentration for half-maximal inhibition (IC50) was 5 µM.

The species named for the next assay is Rattus norvegicus. The assay is described as follows: Inhibition of FTase-mediated RAS prenylation in RASMC at 2 uM after 72 hrs by Western blotting analysis. In outline: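 Rat aortic smooth muscle cells were incubated for 72 h with or without test ester (25–400 µM) or with the HMG-CoA reductase inhibitor simvastatin (2 µM) as positive control. Total cell lysates were then prepared and Ras prenylation was assessed by western blot using an anti-Ras antibody (clone RAS10).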
With `CCC(C)(C)C(=O)O[C@H]1C[C@@H](C)C=C2C=C[C@H](C)[C@H](CC[C@@H]3C[C@@H](O)CC(=O)O3)[C@H]21`, the inhibition result is “Active”.

The next assay deals with T1, Protein farnesyltransferase. Put plainly: Inhibition of recombinant FTase (unknown origin) at 20 uM by spectrofluorimetric analysis relative to control. The class given is protein-complex assay. Summed up: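 Fluorescence-based FTase activity assay; free acids screened at a single 20 µM concentration and percent inhibition determined.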
Turning to `CSCC[C@H](NC(=O)c1ccc(OCC2COc3ccccc3O2)cc1-c1cncc2ccccc12)C(=O)O` (stereo not given in full), the inhibition was 14.5%.

`CSCC[C@H](NC(=O)c1ccc(NC(=O)Cc2csc(N)n2)cc1-c1ccsc1)C(=O)O`: the inhibition worked out at 20.9%.

As to `CSCC[C@H](NC(=O)c1ccc(NC(=O)Cc2csc(N)n2)cc1-c1cccc2ccccc12)C(=O)O`, the inhibition stood at 90.4%.

As to `CSCC[C@H](NC(=O)c1ccc(OCC2COc3ccccc3O2)cc1-c1ccco1)C(=O)O` (stereo not given in full), the inhibition worked out at 51.5%.

As to `CSCC[C@H](NC(=O)c1ccc(NC(=O)Cc2csc(N)n2)cc1-c1ccoc1)C(=O)O`, the inhibition worked out at 98.7%.

`CSCC[C@H](NC(=O)c1ccc(OCC2COc3ccccc3O2)cc1-c1cccc2ccccc12)C(=O)O` (stereo not given in full): the inhibition was 41.7%.

For `CSCC[C@H](NC(=O)c1ccc(OCC2COc3ccccc3O2)cc1-c1ccsc1)C(=O)O` (stereo not given in full), the inhibition was 96.6%.

As for `CSCC[C@H](NC(=O)c1ccc(NC(=O)Cc2csc(N)n2)cc1-c1ccco1)C(=O)O`, the inhibition is 15.4%.

`CSCC[C@H](NC(=O)c1ccc(OCC2COc3ccccc3O2)cc1-c1ccoc1)C(=O)O` (stereo not given in full): the inhibition is 48.7%.

As to `CSCC[C@H](NC(=O)c1ccc(OCC2COc3ccccc3O2)cc1-c1cccs1)C(=O)O` (stereo not given in full), the inhibition amounted to 90%.

For the molecule `CSCC[C@H](NC(=O)c1ccc(NC(=O)Cc2csc(N)n2)cc1-c1cccs1)C(=O)O`, the inhibition stood at 53.8%.

For `CSCC[C@H](NC(=O)c1ccc(NC(=O)Cc2csc(N)n2)cc1-c1cncc2ccccc12)C(=O)O`, the inhibition worked out at 0%.
